Experimental data published in ChEMBL document CHEMBL4052653, “Discovery of Novel and Potent Stearoyl Coenzyme A Desaturase 1 (SCD1) Inhibitors as Anticancer Agents” (Bioorg Med Chem, 2017).
pIC50: −log10 of the molar value. Activity calls are given as the source filed them. No cut-off for these calls is given here.

Assays:
Stearoyl-CoA desaturase [1] = biological target: T1, Stearoyl-CoA desaturase (Homo sapiens, UniProt O00767); experiment: Displacement of (5-(6-(10H-spiro(1-benzofuran-3,30-pyrrolidin)-10-yl)pyridazin-3-yl)-1,2,4-oxadiazol-3-yl)[3H2]methanol from SCD1 in human liver microsomes after 120 mins TopCount liquid scintillation counting method
T1 sequence (O00767 whole entry): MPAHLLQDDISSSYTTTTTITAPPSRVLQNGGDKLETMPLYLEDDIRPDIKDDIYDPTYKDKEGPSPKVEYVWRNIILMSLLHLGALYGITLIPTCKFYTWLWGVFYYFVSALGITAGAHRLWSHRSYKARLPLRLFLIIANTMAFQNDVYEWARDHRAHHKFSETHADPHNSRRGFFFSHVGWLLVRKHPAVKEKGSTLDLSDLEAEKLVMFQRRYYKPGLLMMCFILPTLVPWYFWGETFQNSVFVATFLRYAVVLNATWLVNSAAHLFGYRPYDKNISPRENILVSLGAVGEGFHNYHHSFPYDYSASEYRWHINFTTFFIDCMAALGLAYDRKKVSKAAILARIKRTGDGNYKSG
How it was run: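 Human SCD1 liver microsomes incubated 120 min with 3.0 nM [3H]-ligand and test compound over a range of concentrations. Bound ligand collected on PEI-pretreated GF/B filters, washed five times, counted by scintillation. Controls: DMSO (100%) and 10 µM unlabeled reference ligand (0%). IC50 from a three-parameter logistic fit.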

HCT-116 = experiment: Growth inhibition of human HCT116 cells after 72 hrs by CellTiter-Glo luminescence assay; format: functional; conditions: HCT-116, 72 h
How it was run: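 HCT116 cells seeded at 9 × 10^2 cells/well and cultured 24 h. Compounds diluted in growth medium to final concentrations and added. Proliferation read by CellTiter-Glo luminescence after 72 h.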

[2] = Stability in mouse liver microsomes; format: ADME, microsome; conditions: read-out: Stability
[3] = Fraction unbound in mouse plasma; format: ADME, cell-free
[4] = Stability in human liver microsomes; format: ADME, microsome; conditions: read-out: Stability
[5] = Total clearance in mouse at 0.1 mg/kg, iv or 1 mg/kg, po administered as cassette dose; format: ADME, organism-based; conditions: in vivo
How it was run: (§1)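 Mouse cassette-dosing PK: 0.1 mg/kg iv and 1 mg/kg po. Total clearance given in […]. AUC (ng·h/mL) and MRT (h) taken after the oral dose.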

[6] = AUC in po dosed mouse administered as cassette dose; format: ADME, organism-based; conditions: in vivo; how it was run: as §1
[7] = Mean residence time in po dosed mouse administered as cassette dose; format: ADME, organism-based; conditions: in vivo; how it was run: as §1
Stearoyl-CoA desaturase [8] = biological target: T1, Stearoyl-CoA desaturase; experiment: Inhibition of SCD1 (unknown origin)
Mus musculus [9] = experiment: AUC in mouse at 1 mg/kg, po administered as cassette dose; format: ADME, organism-based; conditions: in vivo; how it was run: as §1
[10] = Mean residence time in mouse at 1 mg/kg, po administered as cassette dose; format: ADME, organism-based; conditions: in vivo; how it was run: as §1
Mus musculus [11] = experiment: In-vivo inhibition of SCD1 in athymic nude mouse xenografted with human HCT116 cells assessed as decrease in desaturation index of phosphatidylcholine at 0.3 to 30 mg/kg, po bid measured after 16 hrs by LC/MS analysis; format: functional, organism-based
How it was run: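 Nude mice bearing HCT116 xenografts of about 200 mm3, randomized. Oral dosing at 0.3, 3 and 30 mg/kg bid in 0.5% methylcellulose. Tumors collected 16 h after two doses and homogenized in isopropanol. Lipids analyzed by LC/Orbitrap MS. DI taken as the ratio PC C36:3/PC C36:0. Statistics by Williams' test.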

786-0 = experiment: Antitumor activity against human 786-O cells xenografted in athymic BALB/cA Jc1-nu/nu mouse assessed as tumor growth inhibition at 1 mg/kg, po bid administered for 28 days measured twice per week; format: functional
How it was run: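 Female BALB/c nu/nu mice, 7 weeks old, inoculated subcutaneously in the flank with 3.0 × 10^6 786-O cells (1:1 with Matrigel). Randomized at mean tumor volume of about 130 mm3, n = 8/group. Dosed orally at 1 mg/kg bid, or with 0.5% methylcellulose vehicle, for 28 days at 10 mL/kg. Calipers used twice weekly, volume = W²×L/2. T/C taken at Day 28; Student's t-test.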

Mus musculus [12] = experiment: Toxicity in athymic BALB/cA Jc1-nu/nu mouse at 1 mg/kg, po bid administered for 28 days; format: organism-based; conditions: in vivo, 672 h

Row | SMILES | pIC50 (Stearoyl-CoA desaturase [1]) | GI50 (HCT-116) [nM] | microsomal CLint [2] [µL/min/mg] | microsomal CLint [4] [µL/min/mg] | other results
1 | N#CC1(c2ccc(OC(F)(F)F)cc2)CCN(c2ccc(-c3nc(CO)no3)nn2)CC1 | 7.96 | 32 | 35 | – | –
2 | OCc1nsc(-c2ccc(N3CCC(c4ccc(C(F)(F)F)cc4)(C(F)(F)F)CC3)nn2)n1 | 8.92 | 1.3 | – | 10 | fraction unbound [3]: 0.01; clearance [5]: 8.23 mL/min/kg; AUC [6]: 1820 ng·h/mL; MRT [7]: 4.2 h
3 | N#CC1(c2ccc([N+](=O)[O-])cc2)CCN(c2ccc(-c3nc(CO)no3)nn2)CC1 | 7.00 | 170 | 11 | 6 | –
4 | N#CC1(c2ccc(S(F)(F)(F)(F)F)cc2)CCN(c2ccc(-c3nc(CO)no3)nn2)CC1 | 8.02 | 8.4 | 24 | 7 | –
5 | CC(C)(C)c1ccc(C2(C#N)CCN(c3ccc(-c4nc(CO)no4)nn3)CC2)cc1 | 7.68 | 37 | 119 | – | –
6 | OCc1noc(-c2ccc(N3CCC4(COc5ccccc54)C3)nn2)n1 (stereo unspecified) | – | – | – | – | pIC50 (Stearoyl-CoA desaturase [8]): 8.34; AUC (Mus musculus [9]): 299 ng·h/mL; MRT [10]: 2.3 h
7 | OCc1nnc(-c2ccc(N3CCC(c4ccc(C(F)(F)F)cc4)(C(F)(F)F)CC3)nn2)s1 | 8.60 | 1.1 | 1 | – | fraction unbound [3]: 0.03; clearance [5]: 15.9 mL/min/kg; AUC [6]: 1190 ng·h/mL; MRT [7]: 4.1 h
8 | OCc1noc(-c2ccc(N3CCC(c4ccc(C(F)(F)F)cc4)(C(F)(F)F)CC3)nn2)n1 | 8.64 | 1.3 | 19 | 20 | fraction unbound [3]: 0.05; clearance [5]: 15.4 mL/min/kg; AUC [6]: 432 ng·h/mL; MRT [7]: 3.2 h
9 | N#CC1(c2ccc(Cl)cc2)CCN(c2ccc(-c3nc(CO)no3)nn2)CC1 | 7.70 | 110 | 39 | – | –
10 | N#CC1(c2ccc(C(F)(F)F)cc2)CCN(c2ccc(-c3nc(CO)no3)nn2)CC1 | 7.57 | 39 | 33 | 2 | –
11 | OCc1nnc(-c2ccc(N3CCC(c4ccc(C(F)(F)F)cc4)(C(F)(F)F)CC3)nn2)o1 | 8.33 | 2.7 | 33 | 14 | fraction unbound [3]: 0.07; clearance [5]: 5.17 mL/min/kg; AUC [6]: 3760 ng·h/mL; MRT [7]: 4.2 h; inhibition (Mus musculus [11]): Active; T/C (786-0): 32.8%; Activity (Mus musculus [12]): Non-Toxic

The next lines start with results.

Row | pIC50 (Stearoyl-CoA desaturase [1]) | GI50 (HCT-116) [nM] | microsomal CLint [2] [µL/min/mg] | microsomal CLint [4] [µL/min/mg] | SMILES | other results
12 | 6.66 | 530 | – | – | NC1(c2ccccc2)CCN(c2ccc(-c3nc(CO)no3)nn2)CC1 | –
13 | 7.10 | 240 | – | – | N#CC1(c2ccccc2Cl)CCN(c2ccc(-c3nc(CO)no3)nn2)CC1 | –
14 | 6.72 | 530 | – | – | N#CC1(c2ccccc2)CCN(c2ccc(-c3nc(CO)no3)nn2)CC1 | –
15 | 7.82 | 200 | – | – | N#CC1(c2cccc(Cl)c2)CCN(c2ccc(-c3nc(CO)no3)nn2)CC1 | –
16 | 6.96 | 410 | – | – | COC1(c2ccccc2)CCN(c2ccc(-c3nc(CO)no3)nn2)CC1 | –
17 | 6.89 | > 1000 | – | – | OCc1noc(-c2ccc(N3CCC(O)(c4ccccc4)CC3)nn2)n1 | –
18 | 7.42 | 39 | – | – | OCc1noc(-c2ccc(N3CCC(c4ccccc4)(C(F)(F)F)CC3)nn2)n1 | –
